Measurements of several laboratories.
Each line is one published result; the experiments were not run side by side.

Compound | organism | test | test system | setting | quantity | value
CC(C)(O/N=C(\C(=O)N[C@@H]1C(=O)N2C(C(=O)[O-])=C(C[n+]3ccccc3)CS[C@H]12)c1csc(N)n1)C(=O)O | Acinetobacter baumannii | microbial growth, disc diffusion |  | 10 µg/disc, clinical isolate | inhibition zone | 6 mm
C/C(O)=C1\C(=O)C(CC(C)C)N(C(=O)C=Cc2ccccc2)C1=O (stereo not drawn) | Proteus mirabilis | microbial growth | ATCC25933 |  | MIC | > 200 µg/mL
[N-]=[N+]=Nc1nc(N=[N+]=[N-])c2ncn([C@@H]3O[C@H](COC(=O)c4ccccc4)[C@@H](F)[C@@H]3F)c2n1 | Hepatitis C virus | viral replication, inhibitor | Huh-7 | replicon | EC90 | > 10 µM
Cc1ccc(S(=O)(=O)Nc2nc(N)c(-c3nc4ccccc4s3)c(-c3ccc(F)cc3)n2)cc1 | Enterovirus B | plaque formation | BGM, B4 |  | IC50 | 82 µg/mL
CCCCCCC/C=C/C(=O)N1C(=O)/C(=C(\O)c2ccccc2)C(=O)C1CC(C)C (stereo not drawn) | Proteus mirabilis | microbial growth | ATCC25933 |  | MIC | > 200 µg/mL
O=C(CNc1nc(NS(=O)(=O)c2ccccc2)ncc1-c1nc2ccccc2s1)c1ccc(Br)cc1 | Enterovirus B | plaque formation | BGM, B4 |  | IC50 | 84 µg/mL
C[C@]1(CO)[C@H]2CC[C@@H]3CN(Cc4ccc(F)c(Cl)c4)[C@@H](C4=CCOC4=O)C[C@H]3[C@]2(C)CC[C@H]1O | unidentified human coronavirus | cytopathic effect | MRC5 | 25 µM, 72 h | inhibition | 20%
C/C(=C\c1ccc(C#N)cc1)C(=O)Nc1ccc(C(=O)N[C@@H](CC(N)=O)C(=O)Nc2ccc(C(=O)Nc3ccc(C(=O)Nc4ccc(C(=O)O)cc4)c(O)c3OC(C)C)cc2)cc1 | Proteus mirabilis | microbial growth | DSM4479 |  | MIC | > 64 µg/mL
COC(=O)N[C@H](C(=O)N1CCC[C@H]1C(=O)Nc1cccc(C#CC#Cc2cccc(NC(=O)[C@@H]3CCCN3C(=O)[C@@H](NC(=O)OC)C(C)C)c2)c1)C(C)C | Hepatitis C virus | viral replication, inhibitor, luciferase | GETYPE3A | replicon | EC50 | 9.5 µM
CC(C)CN1C[C@H]2CC[C@@H]3[C@]4(C)COC(C)(C)O[C@@H]4CC[C@@]3(C)[C@@H]2C[C@@H]1C1=CCOC1=O | unidentified human coronavirus | cytopathic effect | MRC5 | 25 µM, 72 h | inhibition | 28.6%
CCOC(=O)C=c1[nH]c(=O)c(=Cc2cn(-c3ccccc3)nc2-c2ccccc2)s1 | Acinetobacter baumannii | microbial growth, well diffusion |  | 100000 µg/mL | inhibition zone | 12 mm
CCOC(=O)N[C@@H](C(=O)N1CCC[C@H]1C(=O)Nc1cccc(C#CC#Cc2cccc(NC(=O)[C@@H]3CCCN3C(=O)[C@H](NC(=O)OCC)C(C)C)c2)c1)C(C)C | Hepatitis C virus | viral replication, inhibitor, luciferase | Huh-5-2, GETYPE1B | 72 h, replicon | EC50 | 0.07 µM
O=C(OC[C@H]1O[C@H](n2cnc3c(Cl)nc(Cl)nc32)[C@@H](F)[C@@H]1F)c1ccccc1 | Hepatitis C virus | viral replication, inhibitor | Huh-7 | replicon | EC90 | < 10 µM
Cc1c(NN=C2SC(CC#N)=NC2=O)c(=O)n(-c2ccccc2)n1C | Acinetobacter baumannii | microbial growth, well diffusion |  | 100000 µg/mL | inhibition zone | 15 mm
Nc1nc(NS(=O)(=O)c2ccccc2)nc(-c2ccc(Cl)cc2)c1-c1nc2ccccc2s1 | Enterovirus B | plaque formation | BGM, B4 |  | IC50 | 91 µg/mL
CC1(C)OC[C@@]2(C)[C@H]3CC[C@@H]4CN(Cc5ccccc5C5CC5)[C@@H](C5=CCOC5=O)C[C@H]4[C@]3(C)CC[C@H]2O1 | unidentified human coronavirus | cytopathic effect | MRC5 | 25 µM, 72 h | inhibition | 93.2%
CCCCCCC/C=C/C(=O)N1C(=O)/C(=C(/C)O)C(=O)C1Cc1ccc(OC(C)(C)C)cc1 (stereo not drawn) | Proteus mirabilis | microbial growth | ATCC25933 |  | MIC | > 200 µg/mL
CC1(C)OC[C@@]2(C)[C@H]3CC[C@@H]4CN(Cc5ccc(C(C)(C)C)cc5)[C@@H](C5=CCOC5=O)C[C@H]4[C@]3(C)CC[C@H]2O1 | unidentified human coronavirus | cytopathic effect | MRC5 | 25 µM, 72 h | inhibition | 103%

Compound | organism | test | test system | setting | quantity | value
CC(C)COC(=O)N[C@H](C(=O)N1CCC[C@H]1C(=O)Nc1cccc(C#CC#Cc2cccc(NC(=O)[C@@H]3CCCN3C(=O)[C@@H](NC(=O)OCC(C)C)C(C)C)c2)c1)C(C)C | Hepatitis C virus | viral replication, inhibitor, luciferase | Huh-5-2, GETYPE1B | 72 h, replicon | EC50 | 0.38 µM
Nc1nc2c(ncn2[C@@H]2O[C@H](CO)[C@@H](F)[C@@H]2F)c(=O)[nH]1 | Hepatitis C virus | viral replication, inhibitor | Huh-7 | replicon | EC90 | > 10 µM
O=C(O)c1cn(C2CC2)c2cc(N3CCNCC3)c(F)cc2c1=O | Acinetobacter baumannii | microbial killing, broth dilution |  |  | MBC | 0.25 µg/mL
CCOC(=O)c1cc(C#N)c(=O)n(NS(=O)(=O)c2ccccc2)c1N | Enterovirus B | plaque formation | BGM, B4 |  | IC50 | 88 µg/mL
CCCCOC(=O)N[C@H](C(=O)N1CCC[C@H]1C(=O)Nc1cccc(C#CC#Cc2cccc(NC(=O)[C@@H]3CCCN3C(=O)[C@@H](NC(=O)OCCCC)[C@@H](C)CC)c2)c1)[C@H](C)CC | Hepatitis C virus | viral replication, inhibitor, luciferase | Huh-5-2, GETYPE1B | 72 h, replicon | EC50 | > 10 µM
N#CC(=Cc1cn(-c2ccccc2)nc1-c1ccccc1)C1=NC(=O)CS1 | Acinetobacter baumannii | microbial killing, broth dilution |  |  | MBC | 0.5 µg/mL
COc1nc(OC)c2ncn([C@@H]3O[C@H](CO)[C@@H](F)[C@@H]3F)c2n1 | Hepatitis C virus | viral replication, inhibitor | Huh-7 | replicon | EC90 | > 10 µM
CCOC(=O)N[C@H](CC(C)C)C(=O)N1CCC[C@@H]1C(=O)Nc1ccc(C#CC#Cc2ccc(NC(=O)[C@H]3CCCN3C(=O)[C@@H](CC(C)C)NC(=O)OCC)cc2)cc1 | Hepatitis C virus | viral replication, inhibitor, luciferase | Huh-5-2, GETYPE1B | 72 h, replicon | EC50 | > 10 µM
CCCCCCC/C=C/C(=O)N1C(=O)/C(=C(\O)c2ccc(F)cc2)C(=O)C1CC(C)C (stereo not drawn) | Proteus mirabilis | microbial growth | ATCC25933 |  | MIC | > 200 µg/mL
CC1(C)OC[C@@]2(C)[C@H]3CC[C@@H]4CN(Cc5ccc(I)cc5)[C@@H](C5=CCOC5=O)C[C@H]4[C@]3(C)CC[C@H]2O1 | unidentified human coronavirus | cytopathic effect | MRC5 | 25 µM, 72 h | inhibition | 87.2%
CCOC(=O)N[C@H](CC(C)C)C(=O)N1CCC[C@@H]1C(=O)Nc1cccc(C#CC#Cc2cccc(NC(=O)[C@H]3CCCN3C(=O)[C@@H](CC(C)C)NC(=O)OCC)c2)c1 | Hepatitis C virus | viral replication, inhibitor, luciferase | Huh-5-2, GETYPE1B | 72 h, replicon | EC50 | 0.41 µM
Oc1ccc(/C=C/c2cc(O)cc(O)c2)cc1 | Leishmania tarentolae | parasite growth, resazurin |  | 48 h, promastigote | IC50 | 79.8 µM
Cc1c(NC(=O)CC2=NC(=O)CS2)c(=O)n(-c2ccccc2)n1C | Acinetobacter baumannii | microbial killing, broth dilution |  |  | MBC | 0.25 µg/mL
Cc1cn([C@H]2C[C@H](N=[N+]=[N-])[C@@H](CO)O2)c(=O)[nH]c1=O | Hepatitis C virus | viral replication, inhibitor | Huh-7 | replicon | EC90 | > 10 µM
C[C@@]12COCO[C@@H]1CC[C@]1(C)[C@@H]2CC[C@@H]2CN(Cc3ccccc3)[C@@H](C3=CCOC3=O)C[C@H]21 | unidentified human coronavirus | cytopathic effect | MRC5 | 25 µM, 72 h | inhibition | 9.5%
CN[C@H](CC(C)C)C(=O)N[C@H]1C(=O)N[C@@H](CC(N)=O)C(=O)N[C@H]2C(=O)N[C@H]3C(=O)N[C@H](C(=O)N[C@H](C(=O)O)c4cc(O)cc(O)c4-c4cc3ccc4O)[C@H](O)c3ccc(c(Cl)c3)Oc3cc2cc(c3O[C@@H]2O[C@H](CO)[C@@H](O)[C@H](O)[C@H]2O[C@H]2C[C@](C)(N)[C@H](O)[C@H](C)O2)Oc2ccc(cc2Cl)[C@H]1O | Acinetobacter baumannii | microbial killing, broth dilution | BAA747 |  | MBC | > 128 µM
COc1nc(Cl)nc2c1ncn2[C@@H]1O[C@H](CO)[C@@H](F)[C@@H]1F | Hepatitis C virus | viral replication, inhibitor | Huh-7 | replicon | EC50 | > 10 µM
O=C(Nc1ccccc1-c1ccc(F)c(F)c1)c1nccnc1C(F)(F)F | Venturia nashicola | microbial growth |  |  | EC50 | 0.8 µg/mL
